From ChEMBL document CHEMBL2321697, “The effect of absolute configuration on activity, subtype selectivity (M3/M2) of 3α-acyloxy-6β-acetoxyltropane derivatives as muscarinic M3 receptor antagonists” (Bioorg Med Chem, 2013)

Experiments:
[1] = biological target: T1, Muscarinic acetylcholine receptor M2 (Rattus norvegicus, UniProt P10980); experiment: Displacement of [3H]NMS from muscarinic M2 receptor in Sprague-Dawley rat left atria after 60 mins
T1 sequence (P10980 whole entry): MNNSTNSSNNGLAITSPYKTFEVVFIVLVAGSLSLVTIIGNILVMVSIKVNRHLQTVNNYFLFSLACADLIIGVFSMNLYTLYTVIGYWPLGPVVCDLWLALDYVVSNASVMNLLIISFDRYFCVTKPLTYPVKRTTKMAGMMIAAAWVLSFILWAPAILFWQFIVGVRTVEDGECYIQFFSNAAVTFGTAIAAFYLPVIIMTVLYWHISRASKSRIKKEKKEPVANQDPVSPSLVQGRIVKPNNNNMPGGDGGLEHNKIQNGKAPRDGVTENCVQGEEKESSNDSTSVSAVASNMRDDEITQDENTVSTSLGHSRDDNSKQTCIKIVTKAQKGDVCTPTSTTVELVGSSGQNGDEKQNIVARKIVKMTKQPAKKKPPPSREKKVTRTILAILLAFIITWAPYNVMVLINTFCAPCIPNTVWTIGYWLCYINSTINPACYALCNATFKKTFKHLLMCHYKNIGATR
Summary of the method: (§1)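 Membranes from male SD rat (220–250 g) left atria (M2) or submandibulary glands (M3). Tissue homogenised in ice-cold 0.32 M sucrose/50 mM Tris pH 7.4, then spun at 1000g and 20000g, all steps at 4 °C. Membranes (0.1 mg protein) incubated 60 min at 37 °C with 0.4 nM [3H]NMS plus increasing test concentrations. Filtration read-out. IC50 converted to Ki by Cheng–Prusoff, mean SEM.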

[2] = biological target: Muscarinic receptor M2 and M3 (Rattus norvegicus) (UniProt P08483+P10980); experiment: Selectivity ratio of Ki for muscarinic M2 receptor in Sprague-Dawley rat left atria to Ki for muscarinic M3 receptor in Sprague-Dawley rat submandibulary gland
Sequence of Muscarinic receptor M2 and M3 (Rattus norvegicus) (P08483 whole entry, looked up, one chain of several): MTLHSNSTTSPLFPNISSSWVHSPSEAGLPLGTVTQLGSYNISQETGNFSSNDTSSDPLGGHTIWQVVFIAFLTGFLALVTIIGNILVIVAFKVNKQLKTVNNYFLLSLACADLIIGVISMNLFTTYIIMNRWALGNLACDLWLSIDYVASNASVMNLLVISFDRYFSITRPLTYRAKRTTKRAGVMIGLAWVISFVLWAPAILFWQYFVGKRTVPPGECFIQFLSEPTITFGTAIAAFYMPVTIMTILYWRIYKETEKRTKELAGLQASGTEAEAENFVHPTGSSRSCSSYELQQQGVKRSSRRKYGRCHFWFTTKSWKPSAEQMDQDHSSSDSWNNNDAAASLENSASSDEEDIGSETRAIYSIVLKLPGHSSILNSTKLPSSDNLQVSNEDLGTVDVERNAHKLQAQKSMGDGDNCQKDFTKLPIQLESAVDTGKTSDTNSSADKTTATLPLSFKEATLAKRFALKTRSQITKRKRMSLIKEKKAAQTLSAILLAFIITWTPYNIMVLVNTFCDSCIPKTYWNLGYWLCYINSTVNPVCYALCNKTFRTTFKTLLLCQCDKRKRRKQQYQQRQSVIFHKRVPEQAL

Muscarinic receptor 2 = biological target: T2, Muscarinic receptor 2 (Cavia porcellus, UniProt Q8VH27); experiment: Antagonist activity at muscarinic M2 receptor in guinea pig left atria assessed as inhibition of carbachol-induced […]; conditions: read-out: pA2 (converted)
T2 sequence (Q8VH27 whole entry): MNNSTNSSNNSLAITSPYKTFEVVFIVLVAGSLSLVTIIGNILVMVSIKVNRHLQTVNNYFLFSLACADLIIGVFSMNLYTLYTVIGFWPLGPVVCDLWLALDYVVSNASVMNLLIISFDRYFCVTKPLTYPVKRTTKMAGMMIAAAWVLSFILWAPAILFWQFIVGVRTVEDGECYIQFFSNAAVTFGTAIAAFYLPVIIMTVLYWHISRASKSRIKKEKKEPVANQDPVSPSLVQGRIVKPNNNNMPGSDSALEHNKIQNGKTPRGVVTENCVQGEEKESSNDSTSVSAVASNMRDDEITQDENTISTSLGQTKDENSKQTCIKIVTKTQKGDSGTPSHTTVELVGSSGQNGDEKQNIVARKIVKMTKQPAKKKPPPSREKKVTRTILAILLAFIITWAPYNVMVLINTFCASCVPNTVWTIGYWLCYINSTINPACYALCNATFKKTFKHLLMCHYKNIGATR
Summary of the method: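 Isolated left atria in Kreb's solution under 500 mg tension, stabilised 45 min, then electrically paced (2 Hz, 6 ms, 10 V square-wave submaximal pulses). Inotropic response recorded isometrically. Cumulative carbachol curves expressed as % of contraction before agonist. Antagonist tested at two or three concentrations. pA2 obtained by Schild analysis.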

[3] = biological target: Muscarinic acetylcholine receptor M3 (Cavia porcellus, UniProt Q8VH26); experiment: Antagonist activity at muscarinic M3 receptor in guinea pig ilea assessed as inhibition of carbachol-induced contraction; conditions: read-out: pA2 (converted)
Sequence of Muscarinic acetylcholine receptor M3 (Cavia porcellus, UniProt Q8VH26) (Q8VH26 whole entry): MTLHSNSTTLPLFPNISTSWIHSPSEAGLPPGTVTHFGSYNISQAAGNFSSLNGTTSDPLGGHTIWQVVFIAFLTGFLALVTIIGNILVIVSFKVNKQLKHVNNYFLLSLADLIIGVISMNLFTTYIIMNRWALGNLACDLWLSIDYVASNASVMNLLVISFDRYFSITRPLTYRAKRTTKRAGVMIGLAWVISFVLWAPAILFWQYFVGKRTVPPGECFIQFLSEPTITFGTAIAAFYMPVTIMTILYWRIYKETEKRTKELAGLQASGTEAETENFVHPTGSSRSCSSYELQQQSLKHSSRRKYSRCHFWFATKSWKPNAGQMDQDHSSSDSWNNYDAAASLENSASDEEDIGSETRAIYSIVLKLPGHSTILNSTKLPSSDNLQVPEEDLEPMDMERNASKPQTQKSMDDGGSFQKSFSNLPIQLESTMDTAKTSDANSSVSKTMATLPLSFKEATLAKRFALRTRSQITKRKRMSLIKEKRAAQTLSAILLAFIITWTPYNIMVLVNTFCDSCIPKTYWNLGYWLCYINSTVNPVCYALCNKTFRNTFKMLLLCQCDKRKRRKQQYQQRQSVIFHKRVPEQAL
Summary of the method: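 Ileal strips (1.5 cm) in 10 ml baths of Kreb's solution under 1000 mg load, equilibrated 30 min with fluid changed every 15 min. Isotonic recording. Cumulative carbachol curve with roughly 3-fold steps, each added once the prior response was steady. Responses expressed as % of control maximum. Antagonist at three concentrations. pA2 by Schild analysis.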

[4] = biological target: Muscarinic acetylcholine receptor M3 (Rattus norvegicus, UniProt P08483); experiment: Displacement of [3H]NMS from muscarinic M3 receptor in Sprague-Dawley rat submandibulary gland after 60 mins; summary of the method: as §1
Sequence of Muscarinic acetylcholine receptor M3 (Rattus norvegicus, UniProt P08483) (P08483 whole entry): as the sequence (P08483 whole entry, looked up, one chain of several) above

Row | SMILES | Ki [1] [µM] | Ratio Ki [2] | Kb (Muscarinic receptor 2) [µM] | Kb [3] [µM] | Ki [4] [µM]
1 | CC(=O)O[C@H]1C[C@@H]2C[C@@H](OC(=O)c3ccccc3)C[C@@H]1N2C | 10.7 | 4 | 1.32 | 0.309 | 2.7
2 | CC(=O)O[C@H]1C[C@@H]2C[C@@H](OC(=O)Cc3ccccc3)C[C@@H]1N2C | 12 | 13 | 1.1 | 0.123 | 0.92
3 | CC(=O)O[C@@H]1C[C@@H]2C[C@H](OC(=O)c3ccccc3[N+](=O)[O-])C[C@@H]1N2C | 84 | 1.3 |  |  | 66
4 | CC(=O)O[C@H]1C[C@@H]2C[C@@H](OC(=O)c3ccccc3[N+](=O)[O-])C[C@@H]1N2C | 9.8 | 2.6 | 0.851 | 0.389 | 3.7
5 | CC(=O)O[C@@H]1C[C@@H]2C[C@H](OC(=O)Cc3ccccc3)C[C@@H]1N2C | 86 | 0.9 |  |  | 95
6 | CC(=O)O[C@H]1C[C@@H]2C[C@@H](OC(=O)c3ccccc3Cl)C[C@@H]1N2C | 8.8 | 6.3 | 0.631 | 0.275 | 1.4
7 | CC(=O)O[C@@H]1C[C@@H]2C[C@H](OC(=O)c3ccccc3Cl)C[C@@H]1N2C | 95 | 1.1 |  |  | 83
8 | CC(=O)O[C@@H]1C[C@@H]2C[C@H](OC(=O)c3ccccc3)C[C@@H]1N2C | 77 | 1.1 |  |  | 71
